Shown are actives, neighbours in structure and some others; about 2% of the full set was active somewhere.
S100A4 inh HTS – S100A4-myosin IIA interaction inhibition; inhibition, % at 10.7 µM; P26447; S100A4/TAMRA-MyoIIA peptide fluorescence polarization; hit rate 0.14% among 360,000;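 active = mean inhibition of at least 70% across replicates, with every replicate also reaching that level; inconclusive = mean inhibition reaches 70% but some replicates fall short; inactive = mean inhibition below 70%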
Target sequence (P26447 whole entry, looked up): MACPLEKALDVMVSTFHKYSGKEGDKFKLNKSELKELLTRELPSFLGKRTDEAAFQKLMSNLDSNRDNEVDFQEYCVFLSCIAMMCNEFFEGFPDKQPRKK
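Material: human S100A4 monomer with TAMRA-labelled myosin IIA peptide; buffer or medium: HEPES pH 7.2 with CaCl2, KCl, NaCl, DTT, Triton; compound dosing: one concentration per compound; schedule: 5 min incubation before reading; benchmarks: neutral control DMSO, positive control TFP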
DENV2 CPE – DENV2-induced cell death inhibition | AID 651640 | DENV2-infected cells, cytopathic effect rescue, plate reader | CPE inhibition, % at 9.99 µM | hit rate 1.7% among 350,000; in the data active = CPE inhibition above about 20%, passing the limit was not always enough; inconclusive = no clear call, values can overlap the other calls; tested in BHK-21 cells;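 note: 0% = median of neutral control wells and 100% = median of positive control wells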
E-selectin induc – induces E-selectin expression in human endothelial cells; P16581; HUVEC E-selectin immunofluorescence imaging; normalized: neutral wells 0, TNF-alpha wells 100; activation, % at 7.58 µM; hit rate 0.37% among 260,000;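 active = mean E-selectin-positive cell signal at least 10% of the positive control, reached in at least 60% of replicates, without over 20% cell loss; inconclusive = no rule given, readout overlaps actives, possibly toxicity-flagged; inactive = the rest, including those meeting only one limit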
Target sequence (P16581 whole entry, looked up): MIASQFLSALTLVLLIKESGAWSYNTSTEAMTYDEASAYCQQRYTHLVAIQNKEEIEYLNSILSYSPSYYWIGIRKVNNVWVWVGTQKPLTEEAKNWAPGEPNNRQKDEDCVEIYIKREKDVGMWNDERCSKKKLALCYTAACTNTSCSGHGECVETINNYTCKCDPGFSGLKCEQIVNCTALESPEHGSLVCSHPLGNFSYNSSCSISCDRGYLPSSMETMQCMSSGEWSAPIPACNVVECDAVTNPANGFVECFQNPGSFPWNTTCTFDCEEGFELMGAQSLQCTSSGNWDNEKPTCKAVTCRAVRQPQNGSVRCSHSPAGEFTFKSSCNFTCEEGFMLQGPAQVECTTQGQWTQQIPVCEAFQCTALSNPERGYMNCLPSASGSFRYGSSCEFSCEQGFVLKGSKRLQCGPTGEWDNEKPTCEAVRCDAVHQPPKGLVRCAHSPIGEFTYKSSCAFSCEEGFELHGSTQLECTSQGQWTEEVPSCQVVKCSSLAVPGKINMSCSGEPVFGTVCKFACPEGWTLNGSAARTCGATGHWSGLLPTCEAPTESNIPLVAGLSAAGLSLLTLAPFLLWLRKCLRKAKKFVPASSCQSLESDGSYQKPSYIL
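Read-out basis: % PE-positive cells; Test system: HUVEC primary endothelial cells; Technique: immunofluorescence imaging; Dosing: single-point compound dose.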
XiGFP reactiv – reactivates the inactive X chromosome in mouse fibroblasts; XiGFP mouse fibroblasts, % GFP-positive cells imaging, 3 d; cells co-treated with 5-aza-dC sensitizer; scaled so ellipticine positive control = 100%; activation, % at 7.58 µM; hit rate 0.055% among 360,000; AID 743238;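 active = mean normalized replicate activation at least 10% and every replicate at or above 10%; inconclusive = only one of the two criteria met; inactive = mean below 10% and not all replicates reach 10%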;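 note: 0% = median of on-plate neutral control wells and 100% = ellipticine 6 µM median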
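material = 68-5-11 XiGFP fibroblast line | medium = DMEM plus 5-aza-dC sensitizer | schedule = 3 days compound exposure | benchmarks = positive control ellipticine, 6 µM final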
An asterisk follows results filed as active; ? = inconclusive; nt = no result given.

SMILES	S100A4 inh HTS	DENV2 CPE	E-selectin induc	XiGFP reactiv
CC(=O)Nc1cccc(C(=O)OC(C)C(=O)NC2CCCc3ccccc32)c1 (stereo not drawn)	-3.6	-0.1	0.1	-0.1
CCc1c(C)nc(SC(C(=O)O)c2ccccc2)c(C#N)c1C (stereo not drawn)	nt	nt	nt	0.1
O=C(NCCc1ccncc1)[C@H]1[C@H](CO)[C@H]2Cn3c(ccc(-c4cccc(F)c4)c3=O)[C@@H]1N2	-3.6	-9.9	0.5	0.0
COc1ccc(S(=O)(=O)Nc2ccc3c(c2)CC(=O)N([C@H](C)CO)C[C@@H](C)[C@H](CN(C)C(=O)NC2CCCCC2)O3)cc1	-37.8	3.3	48.0*	-0.1
Nc1nc(NCc2ccccc2)nc(NCc2ccccc2)c1[N+](=O)[O-]	nt	nt	nt	0.0
CC(C)(C)S(=O)N1Cc2cc(C(=O)NCc3ccc4c(c3)OCO4)nc(-c3cccc(C#CCC4CCCC4)c3)c2[C@@H]1CCO (stereo partly drawn)	-27.9	49.4*	nt	nt
C[C@@H]1CCCCO[C@H](CN(C)C(=O)NC2CCCCC2)[C@@H](C)CN([C@@H](C)CO)C(=O)c2cc(NC(=O)NC3CCCCC3)ccc2O1	3.2	46.8*	0.0	0.0
CCc1ccc(C(=O)NNc2ccccc2F)cc1	3.2	9.3	0.3	0.0
COc1ccc(S(=O)(=O)Nc2ccc3c(c2)C(=O)N([C@H](C)CO)C[C@H](C)[C@@H](CN(C)S(=O)(=O)c2ccc(Cl)cc2)OCCCC[C@H](C)O3)cc1	0.2	-2.5	0.1	0.2
COc1cc(NC(=S)NCCC(c2ccccc2)c2ccccc2)cc(OC)c1	-3.4	0.7	-0.1	0.3
C/C(=N\NC(=O)C1CC1)c1ccc(Cl)cc1	1.0	8.6	120.6*	0.1
COc1ccc(COCC23N=C4SCc5ccccc5CN4[C@H](c4ccccc4O2)[C@H]3COC(=O)c2ccccc2)cc1	7.7	31.6*	nt	nt
O=C(NCc1cccnc1)Nc1ccc(F)cc1F	nt	nt	-0.4	nt
COc1ccc(C(C)=O)cc1CSc1nnc(Nc2ccc(C)cc2)s1	-9.8	47.4*	nt	0.0
COc1ccc(NC(=O)Nc2ccc3c(c2)C(=O)N([C@H](C)CO)C[C@@H](C)[C@@H](CN(C)S(=O)(=O)c2ccc(Cl)cc2)OCCCC[C@H](C)O3)cc1	-5.5	40.0*	nt	0.0
C[C@@H]1CN([C@@H](C)CO)C(=O)c2cc(NS(=O)(=O)c3ccccc3)ccc2O[C@H]1CN(C)C(=O)Nc1cccc2ccccc12	-1.9	27.0*	-0.3	-0.1
O=C(CCN1C(=O)/C(=C/c2ccc3c(c2)OCO3)SC1=S)NNC(=O)c1cccnc1	-4.3	46.7*	nt	0.0
Cc1ccc(S(=O)(=O)Nc2cc(-c3ccccc3)nn2C)cc1Cl	-16.9	4.5	53.1*	0.2
COc1cccc(N2CCN(C(=O)c3cccc(NC(=O)C4=C(C)OCCS4)c3)CC2)c1	-0.1	-0.9	nt	0.3
O=C(C[C@H]1C=C[C@H](NC(=O)Cc2ccccn2)[C@@H](CO)O1)NCCc1ccncc1	1.8	23.2*	0.4	0.0
Clc1ccc(-c2ccn[nH]2)cc1	-4.3	0.0	nt	0.0
COCCNC(=O)C1(C)CCN(C(=O)Cc2ccc(OC)c(OC)c2)C1 (stereo not drawn)	-2.7	22.0*	-0.1	0.1
CCN(CC)C(=O)c1cn(-c2cccc(OC)c2)c(=O)c2ccccc12	-1.0	-3.6	67.3*	0.3
COc1ccc(S(=O)(=O)N(C)C[C@H]2OCCCC[C@H](C)Oc3ccc(NC(=O)c4ccccc4)cc3C(=O)N([C@@H](C)CO)C[C@H]2C)cc1	4.1	5.8	0.0	-1.2
COc1cc(F)cc(-c2ccc3c(c2)c(-c2cccs2)c(-c2cc(OC)cc(OC)c2)n3C)c1	-7.3	77.8*	0.2	0.0
SMILES	S100A4 inh HTS	DENV2 CPE	E-selectin induc	XiGFP reactiv
COc1ccccc1CCN=C(N)NS(=O)(=O)c1cc(F)ccc1F	2.7	-1.8	3.1	0.2
Cc1ccccc1S(=O)(=O)N1CC[C@@H]2[C@H](CO)Nc3ccc(-c4cccc(C#N)c4)cc3[C@@H]21	nt	95.7*	-0.8	0.2
CCS(=O)(=O)N1CCC(C(=O)Oc2ccc(Br)cc2)CC1	-4.1	7.7	0.2	0.3
C[C@@H]1CN([C@@H](C)CO)C(=O)c2cc(NS(=O)(=O)c3cccs3)ccc2O[C@@H](C)CCCCO[C@H]1CN(C)S(=O)(=O)c1cccs1	-7.7	4.2	1.1	0.1
COc1ccccc1NC(=O)N1CCC(C(=O)c2ccc(Cl)cc2)CC1	-0.1	2.2	nt	0.4
Cc1ccc(OCCNC(=O)/C=C/c2ccccc2)cc1	-1.6	27.7*	nt	-0.1
OC[C@H]1[C@@H](c2ccc(-c3ccc(F)cc3)cc2)[C@H]2CN(Cc3ccncc3)CCCCN21	0.7	28.2*	0.0	0.1
COc1ccc(CN(C)C[C@H]2Oc3c(NC(=O)c4ccc(-c5nccs5)cc4)cccc3C(=O)N([C@@H](C)CO)C[C@@H]2C)cc1	-14.8	22.0*	nt	-0.7
COc1ccc(-c2csc(C(NC(C)=O)c3cccc(F)c3)n2)cc1 (stereo not drawn)	4.6	-6.7	0.2	0.1
C[C@@H]1CN([C@H](C)CO)C(=O)c2cc(NC(=O)CCCN(C)C)ccc2O[C@@H](C)CCCCO[C@H]1CN(C)S(=O)(=O)c1cccs1	-3.3	34.3*	-0.1	-1.0
CCN(CC(=O)Nc1c(F)cccc1F)C(=O)C1CCN(C(=O)c2ccc(F)cc2)CC1	0.4	-1.8	3.2	0.3
CNC[C@H]1OCc2ccccc2-c2ccccc2C(=O)N([C@@H](C)CO)C[C@@H]1C	9.9	-0.1	0.5	0.2
Cc1ccc(O)c(NC(=O)CSc2n[nH]c(C)c2[N+](=O)[O-])c1	3.5	0.1	nt	0.0
CO[C@H]1CN(C)C(=O)c2ccc(NC(=O)C3CCC3)cc2OC[C@@H](C)N(C)C[C@@H]1C	-14.6	-7.1	0.0	0.2
